Data reported in ChEMBL document CHEMBL4619820, “Development of Novel AKR1C3 Inhibitors as New Potential Treatment for Castration-Resistant Prostate Cancer” (J Med Chem, 2020).
Positions count from the first letter of the chain named. Activity calls are given as the source filed them. The rule behind the calls is not given here.

Experiments:
[1] = molecular target: T1, Carbonyl reductase [NADPH] 1 (Homo sapiens, UniProt P16152); experiment: Inhibition of CBR1 (unknown origin)
T1 sequence (P16152 whole entry): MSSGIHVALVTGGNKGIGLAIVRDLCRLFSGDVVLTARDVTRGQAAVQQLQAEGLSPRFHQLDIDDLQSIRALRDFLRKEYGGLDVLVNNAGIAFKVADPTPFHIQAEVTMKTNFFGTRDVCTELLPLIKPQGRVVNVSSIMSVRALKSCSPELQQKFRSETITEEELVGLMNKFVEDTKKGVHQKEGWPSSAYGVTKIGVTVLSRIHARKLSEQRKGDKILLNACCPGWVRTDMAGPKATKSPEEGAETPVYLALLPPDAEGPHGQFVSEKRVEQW

Homo sapiens [2] = species on record: Homo sapiens; experiment: Ratio of IC50 for inhibition of recombinant AKR1C4 (unknown origin) inhibition of recombinant AKR1C3 (unknown origin)
[3] = molecular target: T2, Aldo-keto reductase family 1 member C3 (Homo sapiens, UniProt P42330); experiment: Inhibition of recombinant AKR1C3 (unknown origin) assessed as reduction in S-tetralol-induced dehydrogenase activity by measuring NADPH level
T2 sequence (P42330 whole entry): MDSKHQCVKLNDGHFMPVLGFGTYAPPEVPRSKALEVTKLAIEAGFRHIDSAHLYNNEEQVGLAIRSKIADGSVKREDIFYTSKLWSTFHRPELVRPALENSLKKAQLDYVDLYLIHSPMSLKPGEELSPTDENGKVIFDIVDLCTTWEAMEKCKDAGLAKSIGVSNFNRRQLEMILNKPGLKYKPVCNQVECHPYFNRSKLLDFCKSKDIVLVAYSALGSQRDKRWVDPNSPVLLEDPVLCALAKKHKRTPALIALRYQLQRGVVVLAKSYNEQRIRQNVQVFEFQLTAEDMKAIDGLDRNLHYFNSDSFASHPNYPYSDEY

[4] = molecular target: T3, Androgen receptor (Homo sapiens) (UniProt P10275); experiment: Agonistic activity at AR in human 22Rv1 cells assessed as effect on cell number at 1 nM by CCK8 assay; type: cell-based; settings: CWR22R
T3 sequence (whole entry): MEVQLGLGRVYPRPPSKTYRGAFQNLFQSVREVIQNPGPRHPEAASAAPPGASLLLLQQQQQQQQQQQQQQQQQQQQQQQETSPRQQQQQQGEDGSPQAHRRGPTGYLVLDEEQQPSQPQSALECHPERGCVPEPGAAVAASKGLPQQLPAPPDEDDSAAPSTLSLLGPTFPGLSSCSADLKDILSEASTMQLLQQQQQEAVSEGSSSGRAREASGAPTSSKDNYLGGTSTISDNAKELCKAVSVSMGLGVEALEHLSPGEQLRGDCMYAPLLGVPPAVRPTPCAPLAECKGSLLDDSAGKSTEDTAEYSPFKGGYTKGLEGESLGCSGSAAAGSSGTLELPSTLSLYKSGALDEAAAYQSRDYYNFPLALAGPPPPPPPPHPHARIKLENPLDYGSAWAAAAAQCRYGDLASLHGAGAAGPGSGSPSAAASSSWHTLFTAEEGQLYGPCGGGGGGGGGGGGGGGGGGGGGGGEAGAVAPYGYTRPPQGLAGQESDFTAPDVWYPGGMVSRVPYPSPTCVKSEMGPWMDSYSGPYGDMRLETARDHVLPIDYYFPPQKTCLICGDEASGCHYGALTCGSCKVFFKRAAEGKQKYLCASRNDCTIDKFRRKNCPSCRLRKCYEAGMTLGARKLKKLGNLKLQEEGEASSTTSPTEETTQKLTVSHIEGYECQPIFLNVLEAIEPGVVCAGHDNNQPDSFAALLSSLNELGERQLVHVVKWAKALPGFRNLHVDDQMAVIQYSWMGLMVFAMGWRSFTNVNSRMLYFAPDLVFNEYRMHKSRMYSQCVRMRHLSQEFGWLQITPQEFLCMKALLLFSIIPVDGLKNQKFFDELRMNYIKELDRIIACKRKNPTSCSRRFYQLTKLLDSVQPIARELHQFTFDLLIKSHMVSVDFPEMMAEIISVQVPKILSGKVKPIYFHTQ

Homo sapiens [5] = species on record: Homo sapiens; experiment: Ratio of IC50 for inhibition of recombinant AKR1C1 (unknown origin) inhibition of recombinant AKR1C3 (unknown origin)
[6] = molecular target: T4, Aldo-keto reductase family 1 member C1 (Homo sapiens, UniProt Q04828); experiment: Inhibition of recombinant AKR1C1 (unknown origin) assessed as reduction in S-tetralol-induced dehydrogenase activity by measuring NADPH level
T4 sequence (Q04828 whole entry): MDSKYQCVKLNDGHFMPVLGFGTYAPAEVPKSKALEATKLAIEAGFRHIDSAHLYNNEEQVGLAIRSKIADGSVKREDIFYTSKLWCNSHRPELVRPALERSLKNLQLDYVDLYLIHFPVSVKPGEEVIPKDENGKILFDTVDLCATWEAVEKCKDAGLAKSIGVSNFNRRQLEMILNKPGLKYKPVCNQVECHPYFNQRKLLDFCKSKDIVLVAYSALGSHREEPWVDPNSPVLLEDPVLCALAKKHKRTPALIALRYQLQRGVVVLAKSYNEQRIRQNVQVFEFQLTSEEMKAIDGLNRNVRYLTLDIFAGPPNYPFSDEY

[7] = molecular target: T5, Aldo-keto reductase family 1 member C4 (Homo sapiens, UniProt P17516); experiment: Inhibition of recombinant AKR1C4 (unknown origin) assessed as reduction in S-tetralol-induced dehydrogenase activity by measuring NADPH level
T5 sequence (P17516 whole entry): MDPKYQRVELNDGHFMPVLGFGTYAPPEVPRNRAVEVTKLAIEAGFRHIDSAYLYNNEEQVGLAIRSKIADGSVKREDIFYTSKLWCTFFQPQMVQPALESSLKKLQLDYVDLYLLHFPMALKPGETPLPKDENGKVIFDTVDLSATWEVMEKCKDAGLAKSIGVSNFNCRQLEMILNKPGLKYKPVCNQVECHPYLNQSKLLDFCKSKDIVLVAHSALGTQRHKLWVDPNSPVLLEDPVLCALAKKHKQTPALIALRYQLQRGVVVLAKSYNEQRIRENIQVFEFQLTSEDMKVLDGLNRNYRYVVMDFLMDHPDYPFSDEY

[8] = molecular target: T6, Aldo-keto reductase family 1 member C2 (Homo sapiens, UniProt P52895); experiment: Inhibition of recombinant AKR1C2 (unknown origin) assessed as reduction in S-tetralol-induced dehydrogenase activity by measuring NADPH level
T6 sequence (P52895 whole entry): T4 sequence (Q04828 whole entry) with T38V, R47H, L54V, C87S, V151M, R170H, Q172L

Homo sapiens [9] = species on record: Homo sapiens; experiment: Ratio of IC50 for inhibition of CBR1 (unknown origin) inhibition of recombinant AKR1C3 (unknown origin)
Homo sapiens [10] = species on record: Homo sapiens; experiment: Ratio of IC50 for inhibition of recombinant AKR1C2 (unknown origin) inhibition of recombinant AKR1C3 (unknown origin)
CWR22R [11] = experiment: Inhibition of PSA mRNA expression in human 22Rv1 cells at 10 uM pre-incubated for 2 hrs before pregnenolone stimulation for 24 hrs by RT-qPCR analysis; type: functional, cell-based
Outline: (§1)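 22Rv1 cells pretreated 2 h with test agents, then stimulated 24 h with 20 nM pregnenolone; AR, TMPRSS2 and PSA mRNA measured by RT-qPCR, given as ratio to pregnenolone-free control.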

CWR22R [12] = experiment: Inhibition of TMPRSS2 mRNA expression in human 22Rv1 cells at 10 uM pre-incubated for 2 hrs before pregnenolone stimulation for 24 hrs by RT-qPCR analysis; type: functional, cell-based; outline: as §1
CWR22R [13] = experiment: Inhibition of AR mRNA expression in human 22Rv1 cells at 10 uM pre-incubated for 2 hrs before pregnenolone stimulation for 24 hrs by RT-qPCR analysis; type: functional, cell-based; outline: as §1
CWR22R [14] = experiment: Inhibition of pregnenolone-induced cell proliferation of human 22Rv1 cells at 10 uM pre-incubated for 2 hrs before pregnenolone stimulation for 72 hrs by alamar blue assay; type: functional, cell-based
Outline: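 22Rv1 cells (AKR1C3- and AR-expressing) pretreated 2 h with agents, then cultured 72 h with 20 nM pregnenolone; viable cell number given as percent of pregnenolone-free control.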

PC-3 [15] = settings: Homo sapiens, at 10 µM
PC-3 [16] = experiment: Inhibition of cell proliferation of human PC3 cells over-expressing AKR1C3 at 1 uM incubated for 72 hrs by alamar blue assay; type: functional, cell-based

SMILES	IC50 [3] [nM]	Activity [4]	further results
N=c1oc2c(O)cccc2cc1C(=O)Nc1cccc(F)c1	29	inactive	IC50 [1]: 370 nM; Ratio IC50 (Homo sapiens [2]): > 340; Ratio IC50 (Homo sapiens [5]): > 340; IC50 [6]: > 10 µM; IC50 [7]: > 10 µM; IC50 [8]: > 10 µM; Ratio IC50 (Homo sapiens [9]): 13; Ratio IC50 (Homo sapiens [10]): > 340
N=c1oc2c(O)cccc2cc1C(=O)Nc1ccccc1O	> 10000	inactive	
CC(C)c1cccc(NC(=O)c2cc3cccc(O)c3oc2=N)c1	47		
N=c1oc2c(O)cccc2cc1C(=O)Nc1ccc(C(F)(F)F)cc1C(F)(F)F	58		
N=c1oc2c(O)cccc2cc1C(=O)Nc1ccccc1	36	inactive	
CCc1ccccc1NC(=O)c1cc2cccc(O)c2oc1=N	21	inactive	
N=c1oc2c(O)cccc2cc1C(=O)Nc1ccc(F)c(F)c1	220	inactive	
N=c1oc2c(O)cccc2cc1C(=O)Nc1cc(F)c(F)c(F)c1	47	inactive	
CC(C)c1ccccc1NC(=O)c1cc2cccc(O)c2oc1=N	30		
N=c1oc2c(O)cccc2cc1C(=O)Nc1cccc(C(F)(F)F)c1	50		
N=c1oc2ccc(O)cc2cc1C(=O)Nc1ccc(F)cc1	> 10000		
CC(C)C(=O)Nc1ccc([N+](=O)[O-])c(C(F)(F)F)c1			inhibition (CWR22R [11]): Active; inhibition (CWR22R [12]): Active; inhibition (CWR22R [13]): Active; inhibition (CWR22R [14]): Active
N=c1oc2c(O)cccc2cc1C(=O)Nc1ccccc1Cl	56	inactive	IC50 [1]: 34 nM; Ratio IC50 (Homo sapiens [2]): > 180; Ratio IC50 (Homo sapiens [5]): > 180; IC50 [6]: > 10 µM; IC50 [7]: > 10 µM; IC50 [8]: > 10 µM; Ratio IC50 (Homo sapiens [9]): 0.6; Ratio IC50 (Homo sapiens [10]): > 180
Cc1ccccc1NC(=O)c1cc2cccc(O)c2oc1=N	52		
N=c1oc2c(O)cccc2cc1C(=O)Nc1ccc(O)cc1	> 10000	inactive	
N=c1oc2c(O)cccc2cc1C(=O)Nc1cccc(O)c1	60	inactive	
N=c1oc2c(O)cccc2cc1C(=O)Nc1ccc(Cl)cc1	52	inactive	
N=c1oc2c(O)cccc2cc1C(=O)Nc1ccccc1C(F)(F)F	20		IC50 [1]: 75 nM; Ratio IC50 (Homo sapiens [2]): > 500; Ratio IC50 (Homo sapiens [5]): > 500; IC50 [6]: > 10 µM; IC50 [7]: > 10 µM; IC50 [8]: > 10 µM; Ratio IC50 (Homo sapiens [9]): 4; Ratio IC50 (Homo sapiens [10]): > 500
CCc1ccc(NC(=O)c2cc3cccc(O)c3oc2=N)cc1	45	inactive	
N#CC(=C(/N)Sc1ccccc1N)/C(C#N)=C(\N)Sc1ccccc1N			inhibition (PC-3 [15]): inactive
N=c1oc2c(O)cccc2cc1C(=O)Nc1cccc(Cl)c1	46	inactive	IC50 [1]: 120 nM; Ratio IC50 (Homo sapiens [2]): > 220; Ratio IC50 (Homo sapiens [5]): > 220; IC50 [6]: > 10 µM; IC50 [7]: > 10 µM; IC50 [8]: > 10 µM; Ratio IC50 (Homo sapiens [9]): 3; Ratio IC50 (Homo sapiens [10]): > 220
N=c1oc2cc(O)ccc2cc1C(=O)Nc1ccc(F)cc1	> 10000		
COc1cccc2cc(C(=O)Nc3ccc(F)cc3)c(=N)oc12	> 10000		
COC[C@H]1OC(=O)c2coc3c2[C@@]1(C)C1=C(C3=O)[C@@H]2CCC(=O)[C@@]2(C)C[C@H]1OC(C)=O			inhibition (PC-3 [16]): Active
Cc1cccc(NC(=O)c2cc3cccc(O)c3oc2=N)c1	55		
N=c1oc2c(O)cccc2cc1C(=O)Nc1ccccc1F	64	inactive	
N=c1oc2cccc(O)c2cc1C(=O)Nc1ccc(F)cc1	370		
N=c1oc2c(O)cccc2cc1C(=O)Nc1ccc(C(F)(F)F)cc1	24		
